Data from ChEMBL document CHEMBL1143122, “Novel analogs of D-e-MAPP and B13. Part 1: synthesis and evaluation as potential anticancer agents” (Bioorg Med Chem, 2008).

What was measured:
[1] = tested on: SNB-75; test: Antiproliferative activity against human SNB75 cells after 48 hrs; format: functional; conditions: SNB-75, 48 h; for CC50: read-out: Log LC50 (the source's name) (converted); for TGI: read-out: Log TGI (converted)
Method in brief: (§1)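 NCI 60-cell screen. Cells were grown in RPMI 1640 with 5% FBS and 2 mM L-glutamine, then plated at 5,000–40,000 cells/well according to doubling time and preincubated for 24 h at 37 °C in 5% CO2. Compounds were dissolved in DMSO at 400× the top final concentration and tested at five 10-fold dilutions from 10−4 to 10−8 M for 48 h. Growth was read spectrophotometrically; GI50 is 50% net protein reduction.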

[2] = tested on: ACHN; test: Antiproliferative activity against human ACHN cells after 48 hrs; format: functional; conditions: for CC50: read-out: Log LC50 (the source's name) (converted); for TGI: read-out: Log TGI (converted); method in brief: as §1
[3] = tested on: SK-MEL-5; test: Antiproliferative activity against human SKMEL5 cells after 48 hrs; format: functional; conditions: SK-MEL-5, 48 h; for TGI: read-out: Log TGI (converted); method in brief: as §1
[4] = tested on: OVCAR-4; test: Antiproliferative activity against human OVCAR4 cells after 48 hrs; format: functional; conditions: OVCAR-4, 48 h; for TGI: read-out: Log TGI (converted); method in brief: as §1
[5] = tested on: NCI-H23; test: Antiproliferative activity against human NCI-H23 cells after 48 hrs; format: functional; conditions: NCI-H23, 48 h; for CC50: read-out: Log LC50 (the source's name) (converted); for TGI: read-out: Log TGI (converted); method in brief: as §1
[6] = tested on: SF-268; test: Antiproliferative activity against human SF268 cells after 48 hrs; format: functional; conditions: SF-268, 48 h; for TGI: read-out: Log TGI (converted); method in brief: as §1
[7] = tested on: Malme-3M; test: Antiproliferative activity against human MALME3M cells after 48 hrs; format: functional; conditions: for TGI: read-out: Log TGI (converted); method in brief: as §1
[8] = tested on: NCI-H460; test: Antiproliferative activity against human NCI-H460 cells after 48 hrs; format: functional; conditions: NCI-H460, 48 h; for TGI: read-out: Log TGI (converted); method in brief: as §1
[9] = tested on: SK-MEL-28; test: Antiproliferative activity against human SKMEL28 cells after 48 hrs; format: functional; conditions: SK-MEL-28, 48 h; for TGI: read-out: Log TGI (converted); method in brief: as §1
[10] = tested on: MDA-MB-231; test: Antiproliferative activity against human MDA-MB-231 cells after 48 hrs; format: functional; conditions: MDA-MB-231, 48 h; for TGI: read-out: Log TGI (converted); method in brief: as §1
[11] = tested on: MOLT-4; test: Antiproliferative activity against human MOLT4 cells after 48 hrs; format: functional; conditions: MOLT-4, 48 h; method in brief: as §1
[12] = tested on: K562; test: Antiproliferative activity against human K562 cells after 48 hrs; format: functional; conditions: K562, 48 h; for TGI: read-out: Log TGI (converted); method in brief: as §1
[13] = tested on: MCF7; test: Drug level in human MCF7 cells at 10 uM per 10^6 cells after 0.5 hrs; format: ADME, cell-based; conditions: mcf7, 0.5 h
Method in brief: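 MCF7 cells kept in RPMI 1640 with 10% fetal calf serum at 37 °C, 5% CO2, then treated with 10 μM analog. Intracellular analog measured over time by HPLC-MS in positive-ion MRM mode. Quantified against calibration curves made by spiking an artificial matrix with standards plus internal standard, using analyte/IS peak-area ratios and linear regression. Reported as pmol per 1×10^6 cells.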

[14] = tested on: OVCAR-5; test: Antiproliferative activity against human OVCAR5 cells after 48 hrs; format: functional; conditions: OVCAR-5, 48 h; for CC50: read-out: Log LC50 (the source's name) (converted); for TGI: read-out: Log TGI (converted); method in brief: as §1
[15] = tested on: SF-539; test: Antiproliferative activity against human SF539 cells after 48 hrs; format: functional; conditions: SF-539, 48 h; for TGI: read-out: Log TGI (converted); method in brief: as §1
[16] = Antiproliferative activity against human HL60(TB) cells after 48 hrs; format: functional, HL-60(TB); conditions: HL-60, 48 h; for TGI: read-out: Log TGI (converted)
Method in brief: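 NCI 60-line panel screen: cells grown in RPMI 1640 with 5% fetal bovine serum and 2 mM L-glutamine, plated at 5,000–40,000 cells/well by doubling time, and preincubated 24 h at 37 °C in 5% CO2. Drugs were solubilised in DMSO at 400-fold the final maximum and tested at five 10-fold dilutions from 10−4 to 10−8 M for 48 h. Net protein was read spectrophotometrically, and the concentration giving 50% reduction was reported as log10 GI50.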

[17] = tested on: Hs-578T; test: Antiproliferative activity against human HS578T cells after 48 hrs; format: functional; conditions: for TGI: read-out: Log TGI (converted); method in brief: as §1
[18] = tested on: U-251; test: Antiproliferative activity against human U251 cells after 48 hrs; format: functional; conditions: U-251, 48 h; for CC50: read-out: Log LC50 (the source's name) (converted); for TGI: read-out: Log TGI (converted)
Method in brief: (§2)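 NCI 60-cell-line screen. Lines grown in RPMI 1640 with 5% fetal bovine serum and 2 mM L-glutamine, plated at 5,000–40,000 cells/well according to doubling time, left 24 h at 37 °C in 5% CO2. Drug stocks in DMSO at 400-fold the top final concentration. Five 10-fold dilutions, 10−4 to 10−8 M, incubated 48 h. Growth read spectrophotometrically as net protein; GI50 taken as 50% reduction.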

[19] = tested on: OVCAR-8; test: Antiproliferative activity against human OVCAR8 cells after 48 hrs; format: functional; conditions: OVCAR-8, 48 h; for TGI: read-out: Log TGI (converted); method in brief: as §1
[20] = Antiproliferative activity against human […] cells after 48 hrs; format: functional; conditions: for TGI: read-out: Log TGI (converted); method in brief: as §1
[21] = tested on: 786-0; test: Antiproliferative activity against human 786-0 cells after 48 hrs; format: functional; conditions: 786-0, 48 h; for CC50: read-out: Log LC50 (the source's name) (converted); for TGI: read-out: Log TGI (converted); method in brief: as §1
[22] = tested on: IGROV-1; test: Antiproliferative activity against human IGROV1 cells after 48 hrs; format: functional; conditions: IGROV-1, 48 h; for TGI: read-out: Log TGI (converted); method in brief: as §1
[23] = Antiproliferative activity against human NCI-ADR-RES cells after 48 hrs; format: functional; conditions: for TGI: read-out: Log TGI (converted); method in brief: as §1
[24] = tested on: BT-549; test: Antiproliferative activity against human BT549 cells after 48 hrs; format: functional; conditions: BT-549, 48 h; for TGI: read-out: Log TGI (converted); method in brief: as §1
[25] = tested on: UO-31; test: Antiproliferative activity against human UO31 cells after 48 hrs; format: functional; conditions: UO-31, 48 h; for TGI: read-out: Log TGI (converted); method in brief: as §2
[26] = tested on: COLO 205; test: Antiproliferative activity against human COLO205 cells after 48 hrs; format: functional; conditions: COLO 205, 48 h; for CC50: read-out: Log LC50 (the source's name) (converted); for TGI: read-out: Log TGI (converted); method in brief: as §1
[27] = tested on: HOP-92; test: Antiproliferative activity against human HOP92 cells after 48 hrs; format: functional; conditions: HOP-92, 48 h; method in brief: as §1
[28] = read-out: Log LC50 (the source's name) (converted)

C[C@H](NC(=O)CCCCCCCCCCCCCCC[n+]1ccccc1)[C@H](O)c1ccccc1.[Br-]
GI50 [1]: 1.7 µM
CC50 [1]: 38 µM
TGI [1]: 11.2 µM
GI50 [2]: 21.9 µM
CC50 [2]: 91.2 µM
TGI [2]: 44.7 µM
GI50 [3]: 1.62 µM
CC50 [3, 28]: 9.55 µM
TGI [3]: 3.89 µM
GI50 [4]: 1.66 µM
LC50 [4]: 42.7 µM
TGI [4]: 12.3 µM
GI50 [5]: 2.95 µM
CC50 [5]: 49 µM
TGI [5]: 15.5 µM
GI50 [6]: 3.24 µM
LC50 [6]: 43.7 µM
TGI [6]: 13.2 µM
GI50 [7]: 2.45 µM
LC50 [7]: 20 µM
TGI [7]: 5.89 µM
GI50 [8]: 2.82 µM
CC50 [8, 28]: 41.7 µM
TGI [8]: 13.2 µM
GI50 [9]: 2.34 µM
LC50 [9]: 20.4 µM
TGI [9]: 6.03 µM
GI50 [10]: 3.24 µM
LC50 (50% lethal concentration) [10]: 42.7 µM
TGI [10]: 33.1 µM
GI50 [11]: 4.9 µM
LC50 [11]: 63.1 µM
TGI ([11]; read-out: Log TGI (converted)): 18.6 µM
GI50 [12]: 0.912 µM
LC50 [12]: 77.6 µM
TGI [12]: 15.8 µM
Drug uptake [13]: 800 pmol
GI50 [14]: 11 µM
CC50 [14]: 51.3 µM
TGI [14]: 24 µM
GI50 [15]: 3.39 µM
LC50 [15]: 39.8 µM
TGI [15]: 14.1 µM
GI50 [16]: 1.48 µM
LC50 [16]: 31.6 µM
TGI [16]: 4.37 µM
GI50 [17]: 3.24 µM
LC50 [17]: > 100 µM
TGI [17]: 13.5 µM
GI50 [18]: 2.95 µM
CC50 [18]: 38.9 µM
TGI [18]: 13.8 µM
GI50 [19]: 3.89 µM
CC50 [19, 28]: > 100 µM
TGI [19]: 22.9 µM
GI50 [20]: 3.63 µM
LC50 [20]: 42.7 µM
TGI [20]: 14.8 µM
GI50 [21]: 10.2 µM
CC50 [21]: 49 µM
TGI [21]: 22.4 µM
GI50 [22]: 3.16 µM
LC50 [22]: 57.5 µM
TGI [22]: 15.8 µM
GI50 [23]: > 100 µM
LC50 [23]: > 100 µM
TGI [23]: > 100 µM
LC50 [24]: 8.71 µM
TGI [24]: 0.851 µM
GI50 [25]: 28.8 µM
LC50 [25]: > 100 µM
TGI [25]: 95.5 µM
GI50 [26]: 1.05 µM
CC50 [26]: 31.6 µM
TGI [26]: 4.9 µM

CCCCCCCCCCCCCCN[C@H](CO)[C@H](O)c1ccccc1
GI50 [1]: 2.29 µM
CC50 [1]: 27.5 µM
TGI [1]: 5.62 µM
GI50 [2]: 1.74 µM
CC50 [2]: 5.62 µM
TGI [2]: 3.16 µM
GI50 [3]: 2.14 µM
TGI [3]: 4.07 µM
GI50 [4]: 1.91 µM
TGI [4]: 3.8 µM
GI50 [5]: 3.55 µM
CC50 [5]: 64.6 µM
TGI [5]: 9.77 µM
GI50 [6]: 1.66 µM
TGI [6]: 3.24 µM
GI50 [7]: 2.09 µM
LC50 [7]: 9.55 µM
TGI [7]: 3.8 µM
GI50 [8]: 1.86 µM
TGI [8]: 3.47 µM
GI50 [9]: 1.82 µM
LC50 [9]: 5.62 µM
TGI [9]: 3.24 µM
GI50 [10]: 1.74 µM
LC50 (50% lethal concentration) [10]: 6.61 µM
TGI [10]: 3.39 µM
GI50 [11]: 2.09 µM
GI50 [12]: 2.24 µM
LC50 [12]: > 100 µM
TGI [12]: 4.9 µM
GI50 [14]: 2.09 µM
CC50 [14]: 7.08 µM
TGI [14]: 3.8 µM
GI50 [15]: 1.55 µM
LC50 [15]: 6.03 µM
TGI [15]: 3.09 µM
GI50 [27]: 1.41 µM
LC50 [27]: 5.89 µM
TGI ([27]; read-out: Log TGI (converted)): 2.88 µM
GI50 [16]: 3.31 µM
LC50 [16]: 8.51 µM
TGI [16]: 3.72 µM
GI50 [17]: 2.82 µM
LC50 [17]: > 100 µM
TGI [17]: 6.46 µM
GI50 [18]: 1.78 µM
CC50 [18]: 5.62 µM
TGI [18]: 3.16 µM
GI50 [19]: 1.86 µM
TGI [19]: 3.8 µM
GI50 [20]: 3.16 µM
LC50 [20]: 91.2 µM
TGI [20]: 17.4 µM
GI50 [21]: 1.62 µM
CC50 [21]: 5.62 µM
TGI [21]: 3.02 µM
GI50 [22]: 1.55 µM
TGI [22]: 3.24 µM
GI50 [23]: 2.09 µM
LC50 [23]: 6.92 µM
TGI [23]: 3.8 µM
GI50 [24]: 1.29 µM
LC50 [24]: 5.5 µM
TGI [24]: 2.63 µM
GI50 [25]: 3.8 µM
LC50 [25]: 79.4 µM
TGI [25]: 17.8 µM
GI50 [26]: 1.86 µM
CC50 [26]: 6.17 µM
TGI [26]: 3.39 µM
